According to ChEMBL document CHEMBL1150387, “Development and experimental validation of a docking strategy for the generation of kinase-targeted libraries” (J Med Chem, 2008):

What was measured:
[1] = biological target: Receptor-type tyrosine-protein kinase FLT3 (Homo sapiens) (UniProt P36888); assay: Inhibition of FLT3 at 10 uM by HTRF assay relative to control
Procedure, shortened: (§1)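 HTRF kinase assay, one panel of kinases. Inhibitor stock 50 µM in 100% DMSO; tested at 10 µM. ATP and substrate at final levels near Km. Final buffer: 50 mM Hepes/NaOH pH 7.4, 40 µM Na3VO4, 0.005% Tween-20, 1 mM DTT, MnCl2 or MgCl2 at kinase-dependent levels. Started by adding ATP/substrate. Reaction run at room temperature, time varied by kinase. Detection mix in 50 mM Hepes pH 7.4, 0.1% BSA, 150 mM KF, incubated ≥1 h at room temperature. Activity expressed as % of uninhibited control; n=2.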

[2] = biological target: Tyrosine-protein kinase Fes/Fps (Homo sapiens) (UniProt P07332); assay: Inhibition of FES at 10 uM by HTRF assay relative to control; procedure, shortened: as §1
[3] = biological target: T1, Tyrosine-protein kinase JAK3 (Homo sapiens) (UniProt P52333); assay: Inhibition of JAK3 at 10 uM by HTRF assay relative to control; procedure, shortened: as §1
T1 sequence (whole entry): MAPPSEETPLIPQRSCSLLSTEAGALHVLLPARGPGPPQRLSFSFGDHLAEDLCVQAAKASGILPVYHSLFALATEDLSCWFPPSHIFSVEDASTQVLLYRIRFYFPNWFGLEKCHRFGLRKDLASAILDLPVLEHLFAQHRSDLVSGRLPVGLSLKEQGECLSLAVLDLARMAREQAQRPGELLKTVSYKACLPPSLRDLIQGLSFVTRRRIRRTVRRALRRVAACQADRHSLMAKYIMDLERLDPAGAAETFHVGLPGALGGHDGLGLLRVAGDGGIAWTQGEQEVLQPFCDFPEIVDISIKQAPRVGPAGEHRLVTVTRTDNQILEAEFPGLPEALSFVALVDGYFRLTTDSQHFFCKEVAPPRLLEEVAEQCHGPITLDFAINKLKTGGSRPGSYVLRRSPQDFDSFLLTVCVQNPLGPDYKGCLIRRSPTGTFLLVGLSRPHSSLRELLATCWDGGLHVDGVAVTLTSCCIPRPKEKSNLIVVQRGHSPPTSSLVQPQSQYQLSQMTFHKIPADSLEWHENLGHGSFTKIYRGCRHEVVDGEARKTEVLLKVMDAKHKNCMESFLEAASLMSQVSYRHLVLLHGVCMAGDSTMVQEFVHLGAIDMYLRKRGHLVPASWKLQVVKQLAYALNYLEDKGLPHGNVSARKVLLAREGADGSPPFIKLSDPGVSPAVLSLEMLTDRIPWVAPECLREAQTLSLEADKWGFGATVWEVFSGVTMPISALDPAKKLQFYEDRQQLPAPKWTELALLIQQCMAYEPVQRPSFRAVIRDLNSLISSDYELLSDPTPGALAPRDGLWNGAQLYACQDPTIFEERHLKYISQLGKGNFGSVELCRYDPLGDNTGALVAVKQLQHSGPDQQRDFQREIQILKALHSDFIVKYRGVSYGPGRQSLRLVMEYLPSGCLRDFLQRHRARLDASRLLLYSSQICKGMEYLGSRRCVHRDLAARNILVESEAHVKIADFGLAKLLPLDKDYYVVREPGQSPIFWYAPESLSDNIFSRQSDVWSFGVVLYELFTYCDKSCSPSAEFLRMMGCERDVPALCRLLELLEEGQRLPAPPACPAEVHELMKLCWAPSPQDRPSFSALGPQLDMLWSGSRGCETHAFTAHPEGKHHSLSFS

[4] = biological target: Protein kinase C alpha type (Homo sapiens) (UniProt P17252); assay: Inhibition of PKCalpha at 10 uM by HTRF assay relative to control; procedure, shortened: as §1
[5] = biological target: High affinity nerve growth factor receptor (Homo sapiens) (UniProt P04629); assay: Inhibition of TrkA at 10 uM by HTRF assay relative to control; procedure, shortened: as §1
[6] = biological target: Calcium/calmodulin-dependent protein kinase type II subunit alpha (Homo sapiens) (UniProt Q9UQM7); assay: Inhibition of CaMK2alpha at 10 uM by HTRF assay relative to control; procedure, shortened: as §1
Sequence of Calcium/calmodulin-dependent protein kinase type II subunit alpha (Homo sapiens) (Q9UQM7 whole entry): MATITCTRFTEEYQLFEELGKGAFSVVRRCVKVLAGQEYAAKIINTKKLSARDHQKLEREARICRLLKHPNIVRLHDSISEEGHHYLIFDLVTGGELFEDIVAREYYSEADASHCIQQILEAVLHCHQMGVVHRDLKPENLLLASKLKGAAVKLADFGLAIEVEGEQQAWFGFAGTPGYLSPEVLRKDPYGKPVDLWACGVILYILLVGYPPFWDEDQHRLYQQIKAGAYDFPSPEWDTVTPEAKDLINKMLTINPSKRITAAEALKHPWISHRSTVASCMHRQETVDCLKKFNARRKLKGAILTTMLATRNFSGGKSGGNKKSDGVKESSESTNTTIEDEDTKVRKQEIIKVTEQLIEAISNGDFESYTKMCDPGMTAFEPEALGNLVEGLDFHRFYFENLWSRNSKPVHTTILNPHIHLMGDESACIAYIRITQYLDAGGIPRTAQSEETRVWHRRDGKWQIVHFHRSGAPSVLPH

[7] = biological target: Mitogen-activated protein kinase 1 (Homo sapiens) (UniProt P28482); assay: Inhibition of ERK2 at 10 uM by HTRF assay relative to control; procedure, shortened: as §1
Sequence of Mitogen-activated protein kinase 1 (Homo sapiens) (P28482 whole entry): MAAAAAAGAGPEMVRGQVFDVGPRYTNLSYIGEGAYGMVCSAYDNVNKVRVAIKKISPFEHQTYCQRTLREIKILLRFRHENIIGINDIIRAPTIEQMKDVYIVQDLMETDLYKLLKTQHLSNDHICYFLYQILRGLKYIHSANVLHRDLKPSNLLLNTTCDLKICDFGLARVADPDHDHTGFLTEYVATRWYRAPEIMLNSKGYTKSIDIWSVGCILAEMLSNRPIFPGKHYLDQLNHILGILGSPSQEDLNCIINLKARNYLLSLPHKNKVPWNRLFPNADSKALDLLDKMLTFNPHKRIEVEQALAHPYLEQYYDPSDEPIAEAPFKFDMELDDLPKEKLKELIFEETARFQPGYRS

[8] = biological target: Ribosomal protein S6 kinase beta-1 (Homo sapiens) (UniProt P23443); assay: Inhibition of p70S6K at 10 uM by HTRF assay relative to control; procedure, shortened: as §1
Sequence of Ribosomal protein S6 kinase beta-1 (Homo sapiens) (P23443 whole entry, looked up): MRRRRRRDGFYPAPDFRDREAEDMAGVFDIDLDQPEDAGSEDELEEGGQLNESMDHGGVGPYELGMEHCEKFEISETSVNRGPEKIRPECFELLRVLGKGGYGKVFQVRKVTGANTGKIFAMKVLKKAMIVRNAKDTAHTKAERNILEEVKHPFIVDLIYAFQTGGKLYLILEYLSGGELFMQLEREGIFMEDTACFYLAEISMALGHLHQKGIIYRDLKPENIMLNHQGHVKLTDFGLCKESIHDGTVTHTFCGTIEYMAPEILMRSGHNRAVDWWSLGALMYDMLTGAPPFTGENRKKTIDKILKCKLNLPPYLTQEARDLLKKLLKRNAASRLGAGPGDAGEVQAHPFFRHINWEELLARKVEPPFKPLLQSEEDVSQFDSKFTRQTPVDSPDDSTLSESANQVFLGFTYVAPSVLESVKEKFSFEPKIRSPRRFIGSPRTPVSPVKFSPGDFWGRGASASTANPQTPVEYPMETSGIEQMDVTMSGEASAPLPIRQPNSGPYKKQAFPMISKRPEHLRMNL

[9] = biological target: Cyclin-dependent kinase 2 (Homo sapiens) (UniProt P24941); assay: Inhibition of CDK2 at 10 uM by HTRF assay relative to control; procedure, shortened: as §1
[10] = biological target: Vascular endothelial growth factor receptor 1 (Homo sapiens) (UniProt P17948); assay: Inhibition of FLT1 at 10 uM by HTRF assay relative to control; procedure, shortened: as §1
Sequence of Vascular endothelial growth factor receptor 1 (Homo sapiens) (P17948 whole entry): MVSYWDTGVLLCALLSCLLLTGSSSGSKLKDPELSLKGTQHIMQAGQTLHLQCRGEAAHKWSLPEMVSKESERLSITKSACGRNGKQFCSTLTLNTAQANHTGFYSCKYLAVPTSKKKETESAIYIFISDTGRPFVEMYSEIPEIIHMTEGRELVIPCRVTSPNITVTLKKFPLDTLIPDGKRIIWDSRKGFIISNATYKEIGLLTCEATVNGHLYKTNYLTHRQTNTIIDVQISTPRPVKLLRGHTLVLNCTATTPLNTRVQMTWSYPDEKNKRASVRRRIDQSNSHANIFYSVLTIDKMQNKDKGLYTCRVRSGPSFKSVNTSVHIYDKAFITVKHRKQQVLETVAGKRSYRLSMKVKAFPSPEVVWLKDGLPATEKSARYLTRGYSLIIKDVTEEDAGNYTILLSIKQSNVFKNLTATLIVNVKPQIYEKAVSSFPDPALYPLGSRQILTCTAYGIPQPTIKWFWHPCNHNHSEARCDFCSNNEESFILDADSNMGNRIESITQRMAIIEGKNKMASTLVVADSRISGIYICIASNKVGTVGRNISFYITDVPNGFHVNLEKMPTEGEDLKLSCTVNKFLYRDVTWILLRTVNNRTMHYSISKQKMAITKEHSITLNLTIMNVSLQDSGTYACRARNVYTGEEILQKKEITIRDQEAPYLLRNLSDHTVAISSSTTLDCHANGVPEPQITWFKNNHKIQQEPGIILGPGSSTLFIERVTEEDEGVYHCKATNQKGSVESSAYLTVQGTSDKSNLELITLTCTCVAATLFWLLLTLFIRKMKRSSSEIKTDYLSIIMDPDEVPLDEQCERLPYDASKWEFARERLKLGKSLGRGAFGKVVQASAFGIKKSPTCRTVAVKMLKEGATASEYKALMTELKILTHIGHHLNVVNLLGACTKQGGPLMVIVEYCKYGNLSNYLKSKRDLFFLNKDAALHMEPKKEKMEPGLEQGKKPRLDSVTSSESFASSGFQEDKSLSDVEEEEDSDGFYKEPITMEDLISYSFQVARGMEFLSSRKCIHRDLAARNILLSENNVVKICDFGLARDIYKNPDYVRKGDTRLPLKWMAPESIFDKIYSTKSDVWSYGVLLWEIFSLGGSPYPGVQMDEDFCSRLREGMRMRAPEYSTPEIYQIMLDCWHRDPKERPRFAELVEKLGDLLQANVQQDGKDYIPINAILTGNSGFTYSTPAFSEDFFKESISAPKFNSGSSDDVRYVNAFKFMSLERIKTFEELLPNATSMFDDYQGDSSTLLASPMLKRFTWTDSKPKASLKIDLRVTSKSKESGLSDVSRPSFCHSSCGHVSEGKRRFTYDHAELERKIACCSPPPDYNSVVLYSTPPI

[11] = biological target: Fibroblast growth factor receptor 1 (Homo sapiens) (UniProt P11362); assay: Inhibition of FGFR1 at 10 uM by HTRF assay relative to control; procedure, shortened: as §1
Sequence of Fibroblast growth factor receptor 1 (Homo sapiens) (P11362 22-822 limits assumed): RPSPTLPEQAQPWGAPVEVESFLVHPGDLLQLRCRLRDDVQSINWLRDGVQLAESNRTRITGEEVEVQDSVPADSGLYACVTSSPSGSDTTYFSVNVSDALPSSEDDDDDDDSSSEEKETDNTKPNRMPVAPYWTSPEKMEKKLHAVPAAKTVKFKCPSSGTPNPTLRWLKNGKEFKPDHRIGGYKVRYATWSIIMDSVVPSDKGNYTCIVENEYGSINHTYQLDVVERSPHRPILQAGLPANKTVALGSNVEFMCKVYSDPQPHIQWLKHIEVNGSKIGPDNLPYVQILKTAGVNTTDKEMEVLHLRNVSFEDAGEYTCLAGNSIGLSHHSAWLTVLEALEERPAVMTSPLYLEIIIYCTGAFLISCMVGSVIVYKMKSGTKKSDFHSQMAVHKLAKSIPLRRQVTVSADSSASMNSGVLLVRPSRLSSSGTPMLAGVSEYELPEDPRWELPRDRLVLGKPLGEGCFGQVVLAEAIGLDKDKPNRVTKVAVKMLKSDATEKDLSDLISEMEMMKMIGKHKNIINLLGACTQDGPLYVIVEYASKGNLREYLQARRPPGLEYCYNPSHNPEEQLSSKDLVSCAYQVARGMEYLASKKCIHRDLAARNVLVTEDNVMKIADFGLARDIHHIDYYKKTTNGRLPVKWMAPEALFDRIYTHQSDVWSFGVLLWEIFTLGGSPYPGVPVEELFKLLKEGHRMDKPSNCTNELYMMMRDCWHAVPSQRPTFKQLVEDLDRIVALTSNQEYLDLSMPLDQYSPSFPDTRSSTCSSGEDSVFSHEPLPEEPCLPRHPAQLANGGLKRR

[12] = biological target: MAP kinase-activated protein kinase 2 (Homo sapiens) (UniProt P49137); assay: Inhibition of MAPKAPK2 at 10 uM by HTRF assay relative to control; procedure, shortened: as §1
Sequence of MAP kinase-activated protein kinase 2 (Homo sapiens) (P49137 whole entry, looked up): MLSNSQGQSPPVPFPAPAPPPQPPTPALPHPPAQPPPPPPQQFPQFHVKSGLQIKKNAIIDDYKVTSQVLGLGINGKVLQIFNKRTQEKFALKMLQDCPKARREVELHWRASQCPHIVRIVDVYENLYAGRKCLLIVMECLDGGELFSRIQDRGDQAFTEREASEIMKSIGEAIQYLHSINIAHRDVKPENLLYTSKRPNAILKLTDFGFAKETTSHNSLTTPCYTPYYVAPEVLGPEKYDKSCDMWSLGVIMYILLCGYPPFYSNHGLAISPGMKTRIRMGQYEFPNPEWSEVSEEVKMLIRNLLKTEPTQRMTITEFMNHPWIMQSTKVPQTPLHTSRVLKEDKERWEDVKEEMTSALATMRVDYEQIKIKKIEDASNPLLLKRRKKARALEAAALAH

[13] = biological target: Protein kinase C gamma type (Homo sapiens) (UniProt P05129); assay: Inhibition of PKCgamma at 10 uM by HTRF assay relative to control; procedure, shortened: as §1
[14] = biological target: Mitogen-activated protein kinase 9 (Homo sapiens) (UniProt P45984); assay: Inhibition of JNK2 at 10 uM by HTRF assay relative to control; procedure, shortened: as §1
Sequence of Mitogen-activated protein kinase 9 (Homo sapiens) (P45984 whole entry, looked up): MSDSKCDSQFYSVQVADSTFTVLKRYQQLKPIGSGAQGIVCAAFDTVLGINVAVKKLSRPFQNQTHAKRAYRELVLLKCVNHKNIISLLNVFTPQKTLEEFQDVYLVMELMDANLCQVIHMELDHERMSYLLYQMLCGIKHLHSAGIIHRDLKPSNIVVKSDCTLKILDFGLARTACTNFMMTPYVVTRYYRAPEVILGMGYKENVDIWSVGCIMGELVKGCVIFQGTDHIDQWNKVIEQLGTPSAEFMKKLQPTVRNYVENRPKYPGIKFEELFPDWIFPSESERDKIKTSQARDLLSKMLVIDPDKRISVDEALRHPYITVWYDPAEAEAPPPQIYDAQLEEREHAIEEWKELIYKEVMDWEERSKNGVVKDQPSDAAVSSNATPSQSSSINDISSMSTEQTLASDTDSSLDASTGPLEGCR

[15] = biological target: T2, Calcium/calmodulin-dependent protein kinase type IV (Homo sapiens) (UniProt Q16566); assay: Inhibition of CaMK4 at 10 uM by HTRF assay relative to control; procedure, shortened: as §1
T2 sequence (whole entry): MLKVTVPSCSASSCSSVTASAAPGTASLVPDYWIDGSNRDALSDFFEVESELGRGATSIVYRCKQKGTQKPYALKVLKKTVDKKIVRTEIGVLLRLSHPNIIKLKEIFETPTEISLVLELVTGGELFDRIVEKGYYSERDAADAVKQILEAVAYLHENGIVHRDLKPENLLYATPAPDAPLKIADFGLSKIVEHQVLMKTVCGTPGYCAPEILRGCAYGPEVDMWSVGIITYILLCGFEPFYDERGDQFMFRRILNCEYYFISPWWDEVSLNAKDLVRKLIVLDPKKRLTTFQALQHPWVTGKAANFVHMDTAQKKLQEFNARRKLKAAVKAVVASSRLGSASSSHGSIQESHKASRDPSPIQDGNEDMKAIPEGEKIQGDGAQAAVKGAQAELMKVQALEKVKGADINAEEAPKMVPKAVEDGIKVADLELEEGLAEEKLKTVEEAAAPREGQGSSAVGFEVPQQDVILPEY

[16] = biological target: Ribosomal protein S6 kinase alpha-3 (Homo sapiens) (UniProt P51812); assay: Inhibition of RSK2 at 10 uM by HTRF assay relative to control; procedure, shortened: as §1
[17] = biological target: Serine/threonine-protein kinase Chk2 (Homo sapiens) (UniProt O96017); assay: Inhibition of CHK2 at 10 uM by HTRF assay relative to control; procedure, shortened: as §1

inhibition [1]: 0%
inhibition [2]: 6%
inhibition [3]: 0%
inhibition [4]: 8%
inhibition [5]: 13%
inhibition [6]: 0%
inhibition [7]: 0%
inhibition [8]: 11%
inhibition [9]: 16%
inhibition [10]: 0%
inhibition [11]: 6%
inhibition [12]: 1%
inhibition [13]: 2%
inhibition [14]: 5%
inhibition [15]: 0%
inhibition [16]: 5%
inhibition [17]: 0%
Compound: Clc1ccc2sc(CN3CCN(c4ncnc5c4CN(Cc4ccccc4)CC5)CC3)cc2c1
